Laboratory results from article PMC7717452 (Journal of Enzyme Inhibition and Medicinal Chemistry, 2020).
Where two headings read alike, the source gives them in different places. Each block holds one compound with its values, some of them ahead of it.

Columns and labels:
[1] = target: T1, LiTryS (Leishmania infantum trypanothione synthetase) (Leishmania infantum, UniProt A4I2Z3); assay: TryS activity end-point assay; format: biochemical; details: for IC50: ± 2σ, ∼30 assumed for 50 ± 5% inhibition at 30 µM; for % TryS inhibition at 30 µM, LiTryS: NA = not active (enzyme activity > 95%)
T1 sequence (A4I2Z3 1-652): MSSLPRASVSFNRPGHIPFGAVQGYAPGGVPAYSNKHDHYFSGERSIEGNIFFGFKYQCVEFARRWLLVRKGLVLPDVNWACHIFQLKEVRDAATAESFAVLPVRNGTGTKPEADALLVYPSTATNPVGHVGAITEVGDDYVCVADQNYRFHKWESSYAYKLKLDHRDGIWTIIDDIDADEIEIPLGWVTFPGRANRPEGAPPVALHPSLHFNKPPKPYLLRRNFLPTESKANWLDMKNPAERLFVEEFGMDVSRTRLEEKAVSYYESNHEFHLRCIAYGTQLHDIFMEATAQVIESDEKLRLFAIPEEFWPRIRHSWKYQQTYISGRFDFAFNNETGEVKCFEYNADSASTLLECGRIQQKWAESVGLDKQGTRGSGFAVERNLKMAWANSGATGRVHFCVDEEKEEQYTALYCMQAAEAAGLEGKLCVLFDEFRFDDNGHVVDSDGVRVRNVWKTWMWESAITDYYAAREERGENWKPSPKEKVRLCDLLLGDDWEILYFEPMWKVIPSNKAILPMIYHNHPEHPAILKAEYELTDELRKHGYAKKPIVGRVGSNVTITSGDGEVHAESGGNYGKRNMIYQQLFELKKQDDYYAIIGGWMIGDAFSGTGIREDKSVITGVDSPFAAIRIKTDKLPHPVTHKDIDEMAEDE
Procedure, shortened: (§1)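 Recombinant TryS end-point assay in 100 mM HEPES pH 7.4 with 5 mM DTT, 10 mM MgSO4 and 0.5 mM EDTA. ATP was 150 µM and spermidine 2 mM. GSH was 0.25 mM for LiTryS, 0.05 mM for TbTryS and 0.57 mM for TcTryS. Enzyme started the reaction and BIOMOL Green stopped it after 15 min. A650 was read after 20 min at room temperature. Values were corrected with no-enzyme blanks and for compound interference with phosphate. At least quadruplicates; IC50 is given ± 2σn-1.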

[2] = tested on: Mouse macrophages from the cell line J774; assay: Cytotoxicity assay; format: cell-based; details: 24 h, non-infected J774; for CC50: read-out: CC50, macrophages
Procedure, shortened: (§2)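 J774 mouse macrophages were grown in DMEM with 10% FBS and penicillin/streptomycin at 37 °C in humidified 5% CO2. Cells were seeded at 6 × 10^4 cells/mL and exposed the next day for 24 h to test compound at 100 to 0.001 µM (200 µM for one compound). The WST-1 signal was read at A450. % cytotoxicity was calculated against DMSO-treated and untreated cells, and CC50 is given ± σn–1.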

[3] = tested on: L. braziliensis amastigotes; assay: Macrophage infection assay, L. braziliensis amastigotes; format: cell-based, Leishmania braziliensis; details: for activity at 10 µM: Leishmania braziliensis, Macrophage, read-out: % infection by L. braziliensis at 10 µM; for SI, L. braziliensis amastigotes: selectivity index, macrophage CC50 and amastigote EC50
Procedure, shortened: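 J774 macrophages were plated on coverslips at 1 × 10^5 cells/mL in DMEM with 1% FBS. They were infected with stationary-phase L. braziliensis promastigotes (MHOM/BR/01/BA788; 1:20) for 2 h at room temperature, then 22 h at 35 °C. After washing, cells got test compound (5 or 10 µM, or 10–0.01 µM) in 1% DMSO for 24 h at 37 °C and 5% CO2. Cells were EtOH-fixed and DAPI-stained, and 100–200 macrophages were imaged. % infected cells is relative to DMSO.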

Cytotoxicity assay = format: cell-based, mouse; details: mouse, J774 macrophages (ATCC TIB67), non-infected
Procedure, shortened: as §2

TbTryS = target: T2, TbTryS (Trypanosoma brucei brucei, UniProt Q8IEX1); assay: TryS activity end-point assay; format: biochemical; details: IC50 value, TbTryS, ± 2σ; ~30 assumed for 50 ± 5% inhibition at 30 µM
T2 sequence (Q8IEX1 1-627): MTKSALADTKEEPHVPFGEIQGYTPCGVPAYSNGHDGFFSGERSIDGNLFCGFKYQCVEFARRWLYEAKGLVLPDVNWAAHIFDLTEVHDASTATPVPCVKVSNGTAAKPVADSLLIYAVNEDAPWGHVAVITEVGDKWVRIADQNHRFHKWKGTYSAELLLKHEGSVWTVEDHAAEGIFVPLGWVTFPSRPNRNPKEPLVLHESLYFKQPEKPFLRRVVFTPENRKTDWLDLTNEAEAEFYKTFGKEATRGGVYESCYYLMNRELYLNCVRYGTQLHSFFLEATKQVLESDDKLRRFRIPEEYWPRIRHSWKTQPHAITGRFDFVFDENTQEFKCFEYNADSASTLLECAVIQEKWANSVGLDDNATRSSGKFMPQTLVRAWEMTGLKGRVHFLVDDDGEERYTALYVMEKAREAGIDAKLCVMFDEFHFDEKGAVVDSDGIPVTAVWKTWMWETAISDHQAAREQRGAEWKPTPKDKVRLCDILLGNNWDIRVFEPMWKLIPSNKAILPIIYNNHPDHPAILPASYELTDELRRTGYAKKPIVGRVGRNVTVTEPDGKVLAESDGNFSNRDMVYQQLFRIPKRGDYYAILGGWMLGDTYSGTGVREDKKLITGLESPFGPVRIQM
Procedure, shortened: as §1

[4] = 24 h, relative to infected non-treated macrophages

IC50 ([1]; read-out: IC50 value, LiTryS): 20.1 ± 1.5 µM
Structure (SMILES): O=C(CN1C(=O)Cc2c([nH]c3ccc(Br)cc23)-c2ccc(Cl)cc21)Nc1ncco1 [Compound 18]

IC50 ([1]; IC50 value, LiTryS): 2.8 ± 0.7 µM
Structure (SMILES): O=C(CN1C(=O)Cc2c([nH]c3ccc(Br)cc23)-c2ccc(Cl)cc21)N1CCOCC1 [Compound 26]
CC50 [2]: 10.2 ± 0.2 µM
activity at 10 µM ([3]; 24 h): 29 ± 3%
SI, L. braziliensis amastigotes [3]: 6

IC50 ([1]; IC50 value, LiTryS): 0.5 ± 0.1 µM
IC50 (TbTryS): ~30 µM
Structure (SMILES): CCN(CC)C(=O)CN1C(=O)Cc2c([nH]c3ccc(Br)cc23)-c2ccc(Cl)cc21 [Compound 12]
cytotoxicity at 24 h, 100 µM (Cytotoxicity assay): 24 ± 8%
activity at 10 µM ([3]; 24 h): 82 ± 14%

IC50 ([1]; IC50 value, LiTryS): 12.5 ± 0.2 µM
Structure (SMILES): O=C(CN1C(=O)Cc2c([nH]c3ccc(Br)cc23)-c2ccc(Cl)cc21)N1CCN(c2ncccn2)CC1 [Compound 23]

IC50 ([1]; IC50 value, LiTryS): 0.8 ± 0.1 µM
Structure (SMILES): CNC(=O)CN1C(=O)Cc2c([nH]c3ccc(Br)cc23)-c2ccc(Cl)cc21 [Compound 9]
cytotoxicity at 24 h, 100 µM (Cytotoxicity assay): 93 ± 4%
activity at 10 µM ([3]; 24 h): 107 ± 2%

% TryS inhibition at 30 µM, LiTryS [1]: inactive
Structure (SMILES): O=C(O)CN1C(=O)Cc2c([nH]c3ccc(Br)cc23)-c2ccc(Cl)cc21 [Compound 3]

IC50 ([1]; IC50 value, LiTryS): 0.5 µM
Structure (SMILES): CN(C)C(=O)CN1C(=O)Cc2c([nH]c3ccc(Br)cc23)-c2ccc(Cl)cc21 [Compound 10]
cytotoxicity at 24 h, 100 µM (Cytotoxicity assay): 21 ± 1%
% infection by L. braziliensis at 5 µM [3, 4]: 72 ± 4 at 5 µM %

IC50 ([1]; IC50 value, LiTryS): 2.3 ± 0.3 µM
Structure (SMILES): O=C(CN1C(=O)Cc2c([nH]c3ccc(Br)cc23)-c2ccc(Cl)cc21)NCCO [Compound 13]

IC50 ([1]; IC50 value, LiTryS): 3 ± 0.7 µM
Structure (SMILES): COC(=O)CN1C(=O)Cc2c([nH]c3ccc(Br)cc23)-c2ccc(Cl)cc21 [Compound 4]

IC50 ([1]; read-out: IC50 value, LiTryS): 2.4 ± 0.3 µM
Structure (SMILES): CC(C)(C)OC(=O)CN1C(=O)Cc2c([nH]c3ccc(Br)cc23)-c2ccc(Cl)cc21 [Compound 6]
% cytotoxicity at 100 µM, macrophages ([2]; 100 µM): 64 ± 0%
% infection by L. braziliensis at 10 µM ([3]; 10 µM, 24 h, relative to infected non-treated macrophages): 89 ± 13%

IC50 ([1]; IC50 value, LiTryS): ~30 µM
IC50 (TbTryS): 30 µM
Structure (SMILES): O=C(CN1C(=O)Cc2c([nH]c3ccc(Br)cc23)-c2ccc(Cl)cc21)Nc1ccccc1 [Compound 19]

% TryS inhibition at 30 µM, LiTryS [1]: 36.7 ± 5.9%
Structure (SMILES): CC(C)(C)OC(=O)NCCNC(=O)CN1C(=O)Cc2c([nH]c3ccc(Br)cc23)-c2ccc(Cl)cc21 [Compound 29]

IC50 ([1]; read-out: IC50 value, LiTryS): ~30 µM
Structure (SMILES): O=C1Cc2c([nH]c3ccc(Br)cc23)-c2ccc(Cl)cc2N1CCO [Compound 2]

Structure (SMILES): NCCNC(=O)CN1C(=O)Cc2c([nH]c3ccc(Br)cc23)-c2ccc(Cl)cc21 [Compound 27]
cytotoxicity at 24 h, 100 µM (Cytotoxicity assay): 36 ± 1%
activity at 10 µM ([3]; 24 h): 68 ± 1%

IC50 ([1]; IC50 value, LiTryS): 0.5 ± 0.1 µM
Structure (SMILES): CCN(CC)CCNC(=O)CN1C(=O)Cc2c([nH]c3ccc(Br)cc23)-c2ccc(Cl)cc21 [Compound 28]
CC50 [2]: 6 ± 1 µM
% infection by L. braziliensis at 5 µM [3, 4]: 38 ± 1 at 5 µM %
SI, L. braziliensis amastigotes [3]: 2

IC50 ([1]; IC50 value, LiTryS): 5.2 ± 0.4 µM
Structure (SMILES): O=C(CN1C(=O)Cc2c([nH]c3ccc(Br)cc23)-c2ccc(Cl)cc21)NC(CO)(CO)CO [Compound 14]
